# The source made the active and inactive calls. The rule behind the calls is not given here.
# How the values were obtained:
# [1] = Increase in osteoblastogenesis in mouse Calvarial cells assessed as increase in BMP-2 gene expression at 1 uM by quantitative RT-PCR method relative to untreated-control; type: functional, Calvarial cell
# How it was run: (§1)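 Transcripts of Runx-2, BMP-2 and COL-1 in primary mouse calvarial osteoblasts after compound treatment measured by qPCR, with GAPDH as internal control. Results expressed as fold change over untreated cells.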
# Calvarial cell [2] = experiment: Induction of osteoblast differentiation in mouse Calvarial cells assessed as increase in alkaline phosphatase activity at 10 nM to 1 uM after 48 hrs by spectrophotometry relative to control; type: functional, cell-based
# How it was run: (§2)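 Neonatal mouse calvarial osteoblasts trypsinized at 70–80% confluence, 2 × 10³ cells/well, treated 48 h in differentiation medium (α-MEM, 10% FCS, 10 mM β-glycerophosphate, ascorbic acid), 1 pM to 1 µM. Cells PBS-washed, freeze-thawed (−80 °C then 37 °C, 30 min each). ALP measured with p-nitrophenylphosphate at 405 nm. Mean ± S.D. of three independent experiments versus untreated control.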
# [3] = Increase in mineralization in mouse Calvarial cells assessed as mineralized nodule formation at 1 uM after 21 days using alizarin red-S staining by spectrophotometry relative to untreated-control; type: functional, Calvarial cell
# [4] = Increase in mineralization in mouse Calvarial cells assessed as mineralized nodule formation at 10 nM after 21 days using alizarin red-S staining by spectrophotometry relative to untreated-control; type: functional, Calvarial cell
# [5] = Increase in osteoblastogenesis in mouse Calvarial cells assessed as increase in Runx-2 gene expression at 10 nM by quantitative RT-PCR method relative to untreated-control; type: functional, Calvarial cell; how it was run: as §1
# [6] = Increase in osteoblastogenesis in mouse Calvarial cells assessed as increase in BMP-2 gene expression at 10 nM by quantitative RT-PCR method relative to untreated-control; type: functional, Calvarial cell; how it was run: as §1
# Calvarial cell [7] = experiment: Induction of osteoblast differentiation in mouse Calvarial cells assessed as increase in alkaline phosphatase activity at 10 nM after 48 hrs by spectrophotometry relative to control; type: functional, cell-based; how it was run: as §2
# Calvarial cell [8] = experiment: Induction of osteoblast differentiation in mouse Calvarial cells assessed as increase in alkaline phosphatase activity at 1 to 100 pM after 48 hrs by spectrophotometry relative to control; type: functional, cell-based; how it was run: as §2
# [9] = Increase in mineralization in mouse Calvarial cells assessed as mineralized nodule formation at 1 pM after 21 days using alizarin red-S staining by spectrophotometry relative to untreated-control; type: functional, Calvarial cell
# [10] = Increase in osteoblastogenesis in mouse Calvarial cells assessed as increase in COL1 gene expression at 100 pM by quantitative RT-PCR method relative to untreated-control; type: functional, Calvarial cell; how it was run: as §1
# Calvarial cell [11] = experiment: Induction of osteoblast differentiation in mouse Calvarial cells assessed as increase in alkaline phosphatase activity at 100 pM to 1 uM after 48 hrs by spectrophotometry relative to control; type: functional, cell-based; how it was run: as §2
# [12] = Increase in osteoblastogenesis in mouse Calvarial cells assessed as increase in Runx-2 gene expression at 100 pM by quantitative RT-PCR method relative to untreated-control; type: functional, Calvarial cell; how it was run: as §1
# [13] = Increase in mineralization in mouse Calvarial cells assessed as mineralized nodule formation at 100 pM after 21 days using alizarin red-S staining by spectrophotometry relative to untreated-control; type: functional, Calvarial cell
# [14] = Increase in osteoblastogenesis in mouse Calvarial cells assessed as increase in BMP-2 gene expression at 100 pM by quantitative RT-PCR method relative to untreated-control; type: functional, Calvarial cell; how it was run: as §1
smiles,measurement,setting,value
CCOC(=O)c1c(C)nc(C)c(C(=O)OCC)c1-c1cc(C)c2oc(=O)c(C(=O)OC)cc2c1,fold change (FC),[1],2.5
same,Activity,Calvarial cell [2],Active
same,fold change (FC),[3],2
CCOC(=O)c1c(C)nc2c(c1-c1cc(C(C)CC)c3oc(=O)c(C(=O)OC)cc3c1)C(=O)CCC2 (centres undefined),fold change (FC),[4],3
same,fold change (FC),[5],5.2
same,fold change (FC),[6],4.8
same,Activity,Calvarial cell [7],Active
CCOC(=O)c1c(C)nc2c(c1-c1cc(C(C)CC)c3oc(=O)c(C(=O)OCC)cc3c1)C(=O)CC(C)(C)C2 (centres undefined),Activity,Calvarial cell [8],Active
same,fold change (FC),[9],2
CCOC(=O)c1cc2cc(-c3c(C(=O)OC)c(C)nc4c3C(=O)CCC4)cc(C(C)CC)c2oc1=O (centres undefined),fold change (FC),[10],3.1
same,Activity,Calvarial cell [11],Active
same,fold change (FC),[12],5
same,fold change (FC),[13],3.5
same,fold change (FC),[14],2.4
